Measured values: ChEMBL document CHEMBL4376814, “Novel cyclin-dependent kinase 9 (CDK9) inhibitor with suppression of cancer stemness activity against non-small-cell lung cancer” (Eur J Med Chem, 2019)
Activity calls are given as the source filed them. The calls are words filed in the database; no cut-off is given here.

Tests used:
NCI-H1299 [1] = experiment: Induction of cell cycle arrest in human H1299 cells assessed as accumulation of cells at G0/G1 phase at 1 uM after 24 hrs by propidium iodide/RNase staining based flow cytometric analysis; assay type: functional
Procedure, shortened: (§1)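 A549 and H1299 plated at 5×10^5 cells/mL in 6-well plates, treated after adherence for 24 h. Washed with PBS, fixed overnight in ice-cold 75% ethanol, stained with propidium iodide plus RNase A for 30 min at 37 °C, analysed by flow cytometry for phase distribution. Means ± SD, three independent experiments.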

[2] = molecular target: Mitogen-activated protein kinase kinase kinase kinase 3 (Homo sapiens) (UniProt Q8IVH8); experiment: Inhibition of recombinant human MAP4K3 (1 to 291 residues) at 1 uM using RLGRDKYKTLRQIRQ as substrate measured after 40 mins in presence of [gamma33P]ATP by scintillation counting method relative to control
NCI-H1299 [3] = experiment: Induction of cell cycle arrest in human H1299 cells assessed as increase in accumulation of cells at G2/M phase at 1 uM after 24 hrs by propidium iodide/RNase staining based flow cytometric analysis (reference value: 19%); assay type: functional; procedure, shortened: as §1
[4] = molecular target: Dual specificity protein kinase CLK4 (Homo sapiens) (UniProt Q9HAZ1); experiment: Inhibition of recombinant human CLK4 (128 to end residues) at 1 uM using YRRAAVPPSPSLSRHSSPHQS(p) EDEEE as substrate measured after 40 mins in presence of [gamma33P]ATP by scintillation counting method relative to control
Procedure, shortened: (§2)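 Single-point inhibition at 1 µM was measured in the Eurofins KinaseProfiler panel. Values are the mean of two independent experiments.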

[5] = molecular target: Hepatocyte growth factor receptor (Homo sapiens) (UniProt P08581); experiment: Inhibition of recombinant human MET A1209G/V1290L mutant (974 to end residues) at 1 uM using KKKGQEEEYVFIE as substrate measured after 40 mins in presence of [gamma33P]ATP by scintillation counting method relative to control
Sequence of Hepatocyte growth factor receptor (Homo sapiens) (P08581 whole entry): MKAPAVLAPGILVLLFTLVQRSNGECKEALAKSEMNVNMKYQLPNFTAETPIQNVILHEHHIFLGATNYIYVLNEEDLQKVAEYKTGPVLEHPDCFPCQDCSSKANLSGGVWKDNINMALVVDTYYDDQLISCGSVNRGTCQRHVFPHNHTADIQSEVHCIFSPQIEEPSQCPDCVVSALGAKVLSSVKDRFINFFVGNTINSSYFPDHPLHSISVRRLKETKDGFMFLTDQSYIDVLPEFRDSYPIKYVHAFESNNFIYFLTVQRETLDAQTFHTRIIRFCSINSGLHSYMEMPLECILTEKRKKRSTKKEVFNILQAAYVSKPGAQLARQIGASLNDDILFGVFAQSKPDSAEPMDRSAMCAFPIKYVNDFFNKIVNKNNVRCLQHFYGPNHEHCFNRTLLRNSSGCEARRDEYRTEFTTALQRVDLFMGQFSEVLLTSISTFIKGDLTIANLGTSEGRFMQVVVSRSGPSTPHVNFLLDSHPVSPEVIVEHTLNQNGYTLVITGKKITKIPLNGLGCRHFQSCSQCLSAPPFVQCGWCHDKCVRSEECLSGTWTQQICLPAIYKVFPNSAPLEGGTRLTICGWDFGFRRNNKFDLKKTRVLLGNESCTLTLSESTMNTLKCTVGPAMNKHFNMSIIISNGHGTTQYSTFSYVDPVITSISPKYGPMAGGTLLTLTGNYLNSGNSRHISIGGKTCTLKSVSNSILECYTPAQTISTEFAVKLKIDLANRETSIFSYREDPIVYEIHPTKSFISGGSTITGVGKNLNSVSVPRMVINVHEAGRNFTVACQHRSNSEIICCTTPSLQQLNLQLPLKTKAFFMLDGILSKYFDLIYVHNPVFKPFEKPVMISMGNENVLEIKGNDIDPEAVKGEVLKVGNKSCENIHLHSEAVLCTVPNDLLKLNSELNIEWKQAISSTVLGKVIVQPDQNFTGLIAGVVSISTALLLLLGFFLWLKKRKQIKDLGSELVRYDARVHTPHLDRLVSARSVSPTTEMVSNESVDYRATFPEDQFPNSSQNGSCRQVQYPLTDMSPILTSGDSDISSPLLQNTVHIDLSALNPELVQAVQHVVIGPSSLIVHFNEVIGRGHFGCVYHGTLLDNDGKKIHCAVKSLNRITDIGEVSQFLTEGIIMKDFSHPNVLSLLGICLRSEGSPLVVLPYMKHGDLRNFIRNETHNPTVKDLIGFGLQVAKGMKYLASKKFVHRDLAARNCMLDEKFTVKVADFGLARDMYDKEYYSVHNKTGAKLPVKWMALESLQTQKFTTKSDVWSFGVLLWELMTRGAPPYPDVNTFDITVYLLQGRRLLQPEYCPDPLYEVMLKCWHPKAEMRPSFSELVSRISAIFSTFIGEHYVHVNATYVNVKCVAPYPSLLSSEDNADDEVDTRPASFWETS

A549 [6] = experiment: Induction of apoptosis in human A549 cells assessed as early apoptotic cells at 0.25 uM after 48 hrs by AnnexinV-FITC/PI staining-based flow cytometric analysis (reference value: 2.91%); assay type: functional
[7] = molecular target: FKBP12A/mTOR (Homo sapiens) (UniProt P62942+P42345); experiment: Inhibition of recombinant full-length human mTOR/FKBP12 at 1 uM measured after 40 mins in presence of [gamma33P]ATP by scintillation counting method relative to control; assay type: protein-complex assay
Sequence of FKBP12A/mTOR (Homo sapiens) (P62942 2-108 limits assumed, other chains not shown): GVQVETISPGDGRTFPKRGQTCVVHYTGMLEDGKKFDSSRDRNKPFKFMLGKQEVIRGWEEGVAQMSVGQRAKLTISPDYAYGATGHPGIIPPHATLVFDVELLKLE

[8] = molecular target: Serine/threonine-protein kinase/endoribonuclease IRE1 (Homo sapiens) (UniProt O75460); experiment: Inhibition of recombinant human IRE1 (465 to end residues) at 1 uM using myelin basic protein as substrate measured after 40 mins in presence of [gamma33P]ATP by scintillation counting method relative to control
[9] = molecular target: Phosphatidylinositol 4-phosphate 5-kinase type-1 gamma (Homo sapiens) (UniProt O60331); experiment: Inhibition of recombinant full-length human PIP5K1gamma at 1 uM using phosphatidylinositol 4-phosphate as substrate measured after 40 mins by HTRF assay relative to control
[10] = molecular target: Protein kinase C iota type (Homo sapiens) (UniProt P41743); experiment: Inhibition of recombinant full-length human PKCiota at 1 uM using ERMRPRKRQGSVRRRV as substrate measured after 40 mins in presence of [gamma33P]ATP by scintillation counting method relative to control
Sequence of Protein kinase C iota type (Homo sapiens) (P41743 whole entry, the tested form may be a part): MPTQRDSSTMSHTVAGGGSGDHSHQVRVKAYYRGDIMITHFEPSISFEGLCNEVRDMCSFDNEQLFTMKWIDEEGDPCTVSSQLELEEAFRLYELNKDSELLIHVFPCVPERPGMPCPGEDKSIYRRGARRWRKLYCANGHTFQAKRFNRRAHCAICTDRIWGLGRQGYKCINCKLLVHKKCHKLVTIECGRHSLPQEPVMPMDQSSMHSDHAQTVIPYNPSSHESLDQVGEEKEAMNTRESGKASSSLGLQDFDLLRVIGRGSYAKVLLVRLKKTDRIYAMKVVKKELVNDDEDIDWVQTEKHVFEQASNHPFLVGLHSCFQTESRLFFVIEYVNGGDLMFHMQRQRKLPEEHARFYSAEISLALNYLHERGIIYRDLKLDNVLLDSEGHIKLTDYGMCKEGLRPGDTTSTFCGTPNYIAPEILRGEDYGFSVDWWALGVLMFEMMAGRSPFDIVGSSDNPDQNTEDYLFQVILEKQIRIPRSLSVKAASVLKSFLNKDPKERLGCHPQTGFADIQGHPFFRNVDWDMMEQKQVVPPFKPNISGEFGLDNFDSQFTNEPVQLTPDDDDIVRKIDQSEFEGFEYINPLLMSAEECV

[11] = molecular target: Ephrin type-A receptor 5 (Homo sapiens) (UniProt P54756); experiment: Inhibition of recombinant human EphA5 (655 to 956 residues) at 1 uM using poly(Glu, Tyr) 4:1 as substrate measured after 40 mins in presence of [gamma33P]ATP by scintillation counting method relative to control
Sequence of Ephrin type-A receptor 5 (Homo sapiens) (P54756 whole entry, the tested form may be a part): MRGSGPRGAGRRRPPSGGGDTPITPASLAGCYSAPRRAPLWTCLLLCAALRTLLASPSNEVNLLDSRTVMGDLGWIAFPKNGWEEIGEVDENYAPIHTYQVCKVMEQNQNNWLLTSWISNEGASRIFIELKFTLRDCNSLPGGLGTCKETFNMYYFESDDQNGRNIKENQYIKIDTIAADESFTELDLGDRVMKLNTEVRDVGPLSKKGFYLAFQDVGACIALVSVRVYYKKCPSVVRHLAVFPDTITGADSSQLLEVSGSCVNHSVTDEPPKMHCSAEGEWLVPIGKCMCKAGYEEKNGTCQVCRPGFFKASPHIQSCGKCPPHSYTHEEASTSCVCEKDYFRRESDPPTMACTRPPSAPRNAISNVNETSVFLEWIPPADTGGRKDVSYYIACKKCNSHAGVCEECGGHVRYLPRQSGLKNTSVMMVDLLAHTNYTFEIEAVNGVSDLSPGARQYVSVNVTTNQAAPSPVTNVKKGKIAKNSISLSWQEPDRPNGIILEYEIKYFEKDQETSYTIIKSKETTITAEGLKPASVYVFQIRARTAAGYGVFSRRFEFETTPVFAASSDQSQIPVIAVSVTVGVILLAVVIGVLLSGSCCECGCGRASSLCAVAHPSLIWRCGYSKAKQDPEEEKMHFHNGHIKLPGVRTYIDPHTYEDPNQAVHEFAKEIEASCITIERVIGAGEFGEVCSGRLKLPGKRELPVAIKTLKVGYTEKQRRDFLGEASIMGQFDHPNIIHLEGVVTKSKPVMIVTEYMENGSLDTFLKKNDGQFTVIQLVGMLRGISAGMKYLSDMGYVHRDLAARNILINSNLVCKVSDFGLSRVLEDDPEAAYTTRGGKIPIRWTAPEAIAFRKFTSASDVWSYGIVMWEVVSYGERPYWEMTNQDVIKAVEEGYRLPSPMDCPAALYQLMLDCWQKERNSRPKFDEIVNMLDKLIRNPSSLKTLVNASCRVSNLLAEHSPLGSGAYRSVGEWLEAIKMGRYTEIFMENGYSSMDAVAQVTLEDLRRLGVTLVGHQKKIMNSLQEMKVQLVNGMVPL

NCI-H1299 [12] = experiment: Antitumour activity against human H1299 cells xenografted in Balb/c mouse assessed as inhibition of phosphorylation of RNA polymerase 2 CTD domain at Ser 5 residue at 20 to 80 mg/kg, po administered for 3 weeks by […] based light microscopic analysis; assay type: functional, organism-based
Procedure, shortened: (§3)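 Tumours came from the H1299 oral-dosing xenograft run for 3 weeks. Formalin-fixed, paraffin-embedded 5-µm sections were deparaffinized and rehydrated. Primary antibodies (CDK9, cyclin T1, p-Rb Ser780, RNAPII CTD Ser5, Oct4) used at 1:100 overnight at 4 °C. Biotinylated secondary for 1 h at room temperature, then ABC-peroxidase/DAB, hematoxylin counterstain and light microscopy.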

[13] = molecular target: Serine/threonine-protein kinase PRP4 homolog (Homo sapiens) (UniProt Q13523); experiment: Inhibition of human PRP4 (663 to end residues) at 1 uM using casein as substrate measured after 120 mins in presence of [gamma33P]ATP by scintillation counting method relative to control; procedure, shortened: as §2
NCI-H1299 [14] = experiment: Antitumour activity against human H1299 cells xenografted in Balb/c mouse assessed as inhibition of Rb phosphorylation at Ser 780 residue at 20 to 80 mg/kg, po administered for 3 weeks by […] based light microscopic analysis; assay type: functional, organism-based; procedure, shortened: as §3
[15] = molecular target: Protein kinase C beta type (Homo sapiens) (UniProt P05771); experiment: Inhibition of recombinant human PKCbeta1 (2 to end residues) at 1 uM using histone H1 as substrate measured after 40 mins in presence of [gamma33P]ATP by scintillation counting method relative to control
A549 [16] = experiment: Induction of apoptosis in human A549 cells assessed as increase in cleaved caspase 3 expression at 0.25 to 1 uM after 24 hrs by Western blot analysis; assay type: functional, cell-based
Procedure, shortened: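 A549 or H1299 cells exposed to the indicated concentrations for 24 h. Protein extracts then immunoblotted for apoptosis-pathway proteins (Bcl2, Bim, cleaved caspase 3).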

[17] = molecular target: Activated CDC42 kinase 1 (Homo sapiens) (UniProt Q07912); experiment: Inhibition of recombinant human ACK1 (1 to 389 residues) at 1 uM using EFPIYDFLPAKKK as substrate measured after 40 mins in presence of [gamma33P]ATP by scintillation counting method relative to control
A549 [18] = experiment: Inhibition of tumorsphere formation in human A549 cells assessed as reduction in side population ratio at 0.25 to 1 uM by PI/Hoechst 33342 staining based flow cytometry; assay type: functional, cell-based
[19] = molecular target: Mitogen-activated protein kinase 1 (Homo sapiens) (UniProt P28482); experiment: Inhibition of recombinant full-length human MAPK1 at 1 uM using MBP as substrate measured after 40 mins in presence of [gamma33P]ATP by scintillation counting method relative to control
[20] = molecular target: Protein kinase C epsilon type (Homo sapiens) (UniProt Q02156); experiment: Inhibition of recombinant human PKCepsilon (2 to end residues) at 1 uM using ERMRPRKRQGSVRRRV as substrate measured after 40 mins in presence of [gamma33P]ATP by scintillation counting method relative to control
Sequence of Protein kinase C epsilon type (Homo sapiens) (Q02156 whole entry): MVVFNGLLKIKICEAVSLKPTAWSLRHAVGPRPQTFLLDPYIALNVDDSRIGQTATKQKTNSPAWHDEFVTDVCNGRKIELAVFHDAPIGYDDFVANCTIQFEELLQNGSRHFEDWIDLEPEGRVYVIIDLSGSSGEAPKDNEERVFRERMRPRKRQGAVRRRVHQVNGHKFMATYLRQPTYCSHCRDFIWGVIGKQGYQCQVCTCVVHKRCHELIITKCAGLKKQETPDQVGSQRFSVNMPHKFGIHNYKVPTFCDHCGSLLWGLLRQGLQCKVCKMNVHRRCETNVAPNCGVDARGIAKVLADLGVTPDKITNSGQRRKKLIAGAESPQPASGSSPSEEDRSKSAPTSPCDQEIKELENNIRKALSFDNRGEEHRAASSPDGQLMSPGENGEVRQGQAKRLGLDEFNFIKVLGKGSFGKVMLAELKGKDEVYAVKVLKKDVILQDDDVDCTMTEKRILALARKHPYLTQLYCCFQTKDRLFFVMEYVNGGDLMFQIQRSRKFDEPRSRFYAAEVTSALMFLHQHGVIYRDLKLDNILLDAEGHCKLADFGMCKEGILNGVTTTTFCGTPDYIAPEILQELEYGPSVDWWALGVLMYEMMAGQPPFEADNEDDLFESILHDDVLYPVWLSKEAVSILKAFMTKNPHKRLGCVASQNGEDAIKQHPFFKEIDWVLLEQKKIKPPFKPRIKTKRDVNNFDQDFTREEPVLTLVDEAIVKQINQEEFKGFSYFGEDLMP

[21] = molecular target: Leukocyte tyrosine kinase receptor (Homo sapiens) (UniProt P29376); experiment: Inhibition of recombinant human LTK (450 to end residues) at 1 uM using GEEPLYWSFPAKKK as substrate measured after 40 mins in presence of [gamma33P]ATP by scintillation counting method relative to control
Sequence of Leukocyte tyrosine kinase receptor (Homo sapiens) (P29376 whole entry): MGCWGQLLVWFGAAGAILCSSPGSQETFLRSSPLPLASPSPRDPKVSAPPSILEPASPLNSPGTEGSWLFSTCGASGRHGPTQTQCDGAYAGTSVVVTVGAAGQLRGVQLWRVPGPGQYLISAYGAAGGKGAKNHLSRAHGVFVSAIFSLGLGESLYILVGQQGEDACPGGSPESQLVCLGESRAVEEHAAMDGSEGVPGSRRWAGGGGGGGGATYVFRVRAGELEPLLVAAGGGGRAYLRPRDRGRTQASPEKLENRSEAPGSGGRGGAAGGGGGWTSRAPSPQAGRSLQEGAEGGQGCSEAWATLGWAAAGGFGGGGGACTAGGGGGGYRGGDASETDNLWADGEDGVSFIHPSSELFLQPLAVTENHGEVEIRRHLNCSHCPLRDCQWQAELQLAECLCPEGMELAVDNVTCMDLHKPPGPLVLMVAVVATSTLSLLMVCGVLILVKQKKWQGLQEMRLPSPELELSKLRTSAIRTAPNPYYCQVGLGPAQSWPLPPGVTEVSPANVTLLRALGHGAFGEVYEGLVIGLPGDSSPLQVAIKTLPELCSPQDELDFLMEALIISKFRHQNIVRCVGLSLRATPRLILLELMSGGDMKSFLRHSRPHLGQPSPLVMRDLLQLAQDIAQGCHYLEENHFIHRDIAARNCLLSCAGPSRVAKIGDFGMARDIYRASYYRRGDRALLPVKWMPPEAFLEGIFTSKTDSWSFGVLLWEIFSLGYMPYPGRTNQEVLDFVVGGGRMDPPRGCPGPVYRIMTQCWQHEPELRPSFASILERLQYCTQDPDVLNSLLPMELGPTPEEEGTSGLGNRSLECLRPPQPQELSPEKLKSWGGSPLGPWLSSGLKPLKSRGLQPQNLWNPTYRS

For `CN(C)C(=O)c1cc2cnc(Nc3ccc(NC(=O)CCCCCCCN=C=S)cc3)nc2n1C1CCCC1`, the Activity (NCI-H1299 [1]) was “inactive”, the inhibition [2] was 95% and the Activity (NCI-H1299 [3]) was 34.4%. For the same compound, the inhibition [4] was 1%, the inhibition [5] was 84% and the Activity (A549 [6]) was 1.76%. For the same compound, the inhibition [7] was -6%, the inhibition [8] was 29% and the inhibition [9] was 0%. For the same compound, the inhibition [10] was -4%, the inhibition [11] was 6% and the Activity (NCI-H1299 [12]) was “Active”. For the same compound, the inhibition [13] was 1%, the Activity (NCI-H1299 [14]) was “Active” and the inhibition [15] was 20%. For the same compound, the Activity (A549 [16]) was “Active”, the inhibition [17] was 82% and the inhibition (A549 [18]) was “Active”. For the same compound, the inhibition [19] was 3%, the inhibition [20] was -3% and the inhibition [21] was 33%.
